Experimental data: ChEMBL document CHEMBL1208708, “Piperidinyl-nicotinamides as potent and selective somatostatin receptor subtype 5 antagonists” (Bioorg Med Chem Lett, 2010)
Values after ≈ are worked out from the molar mass of the structure shown. Active and inactive are the calls of the source. The rule behind the calls is not given here.

Key:
[1] = target: T1, Somatostatin receptor type 5 (Homo sapiens, UniProt P35346); assay: Antagonist activity at human SST5 receptor expressed in CHO cells assessed as inhibition of forskolin-induced cAMP accumulation by FRET assay; format: functional, cell-based
T1 sequence (P35346 whole entry): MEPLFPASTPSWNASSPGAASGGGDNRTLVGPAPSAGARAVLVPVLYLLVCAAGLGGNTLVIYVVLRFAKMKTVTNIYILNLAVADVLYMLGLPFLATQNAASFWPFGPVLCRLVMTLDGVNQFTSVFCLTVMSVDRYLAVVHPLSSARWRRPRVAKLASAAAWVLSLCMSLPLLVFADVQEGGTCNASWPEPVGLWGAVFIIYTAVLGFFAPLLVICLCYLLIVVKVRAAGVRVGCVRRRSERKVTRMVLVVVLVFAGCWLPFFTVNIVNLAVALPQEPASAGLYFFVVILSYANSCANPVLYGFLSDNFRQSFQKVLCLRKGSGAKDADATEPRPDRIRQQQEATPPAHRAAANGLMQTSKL

[2] = Solubility of the compound in 50 mM phosphate buffer at pH 6.5 by lyophilisation solubility assay; format: physicochemical
Outline: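 Compound taken from DMSO stock solution, lyophilized, then dissolved in 50 mM phosphate buffer at pH 6.5; dissolved amount read spectrophotometrically.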

[3] = Octanol-TAPSO distribution coefficient, log D of the compound at pH 7.4 by spectrophotometric analysis; format: physicochemical; conditions: octanol/TAPSO buffer
Outline: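 Octanol/50 mM TAPSO buffer at pH 7.4 containing 5% (v/v) DMSO; partitioning read spectrophotometrically.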

Homo sapiens = organism: Homo sapiens; assay: Selectivity ratio of human SST1 receptor to human SST5 receptor
[4] = target: Histamine H1 receptor (Homo sapiens) (UniProt P35367); assay: Inhibition of human histamine H1 receptor ar 3 uM
Chain of Histamine H1 receptor (Homo sapiens) (P35367 whole entry): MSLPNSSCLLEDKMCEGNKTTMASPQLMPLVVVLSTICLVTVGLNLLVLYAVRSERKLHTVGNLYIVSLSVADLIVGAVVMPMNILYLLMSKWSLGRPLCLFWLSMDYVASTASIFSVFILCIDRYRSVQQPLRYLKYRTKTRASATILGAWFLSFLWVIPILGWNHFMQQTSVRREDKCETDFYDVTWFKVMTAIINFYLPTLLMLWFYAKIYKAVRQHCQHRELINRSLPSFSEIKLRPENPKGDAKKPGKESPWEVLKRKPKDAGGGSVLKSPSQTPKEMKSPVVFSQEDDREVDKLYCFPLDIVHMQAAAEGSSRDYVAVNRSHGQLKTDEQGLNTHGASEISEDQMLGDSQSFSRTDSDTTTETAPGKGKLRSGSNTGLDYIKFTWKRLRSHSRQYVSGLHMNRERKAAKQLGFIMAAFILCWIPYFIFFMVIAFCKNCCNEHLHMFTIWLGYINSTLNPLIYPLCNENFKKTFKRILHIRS

[5] = target: T1, Somatostatin receptor type 5; assay: Displacement of radio labeled 11 Tyr SST14 from human SST5 receptor expressed in CHO cells; format: cell-based
Outline: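 Membranes from SST5-expressing cells, made by sonication, incubated with radiolabeled 11Tyr SST-14 and varying test compound; non-specific binding defined with unlabeled SST-14. Incubation stopped by glass-fiber filtration, bound radioactivity counted; IC50 and Ki derived.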

[6] = Membrane permeability of the compound by PAMPA; format: ADME; conditions: read-out: permeability
[7] = Dissociation constant, pKa of the compound by spectrophotometric analysis; format: physicochemical
Outline: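 Measured spectrophotometrically in SGA buffer with 10% (v/v) methanol, ionic strength 150 mM; value refers to the piperidine nitrogen.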

[8] = target: Somatostatin receptor type 3 (Homo sapiens) (UniProt P32745); assay: Antagonist activity at human SST3 receptor expressed in CHO cells assessed as inhibition of forskolin-induced cAMP accumulation by FRET assay; format: functional, cell-based
Chain of Somatostatin receptor type 3 (Homo sapiens) (P32745 whole entry): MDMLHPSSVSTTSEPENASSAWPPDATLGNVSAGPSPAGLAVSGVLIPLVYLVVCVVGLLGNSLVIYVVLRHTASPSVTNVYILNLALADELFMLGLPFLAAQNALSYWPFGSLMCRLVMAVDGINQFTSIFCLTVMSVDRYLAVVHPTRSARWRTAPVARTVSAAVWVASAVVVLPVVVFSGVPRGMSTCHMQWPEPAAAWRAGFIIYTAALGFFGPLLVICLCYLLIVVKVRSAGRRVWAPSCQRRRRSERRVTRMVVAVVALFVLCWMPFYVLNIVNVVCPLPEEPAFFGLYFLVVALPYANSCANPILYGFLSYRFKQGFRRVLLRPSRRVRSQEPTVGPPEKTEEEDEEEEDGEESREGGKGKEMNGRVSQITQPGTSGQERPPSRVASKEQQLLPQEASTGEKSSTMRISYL

[9] = target: Somatostatin receptor type 2 (Homo sapiens) (UniProt P30874); assay: Antagonist activity at human SST2 receptor expressed in CHO cells assessed as inhibition of forskolin-induced cAMP accumulation by FRET assay; format: functional, cell-based
Chain of Somatostatin receptor type 2 (Homo sapiens) (P30874 whole entry): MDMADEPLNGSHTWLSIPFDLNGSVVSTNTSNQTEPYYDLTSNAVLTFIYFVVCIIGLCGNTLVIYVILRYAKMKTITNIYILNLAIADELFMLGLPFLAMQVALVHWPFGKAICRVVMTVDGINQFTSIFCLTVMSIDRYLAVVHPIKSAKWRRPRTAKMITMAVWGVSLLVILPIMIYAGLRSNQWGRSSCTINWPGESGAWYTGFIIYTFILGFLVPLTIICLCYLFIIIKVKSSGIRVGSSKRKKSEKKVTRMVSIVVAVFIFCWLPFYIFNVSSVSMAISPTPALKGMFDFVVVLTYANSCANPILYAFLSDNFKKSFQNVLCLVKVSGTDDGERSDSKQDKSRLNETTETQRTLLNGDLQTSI

[10] = target: Somatostatin receptor type 4 (Homo sapiens) (UniProt P31391); assay: Antagonist activity at human SST4 receptor expressed in CHO cells assessed as inhibition of forskolin-induced cAMP accumulation by FRET assay; format: functional, cell-based
Chain of Somatostatin receptor type 4 (Homo sapiens) (P31391 whole entry): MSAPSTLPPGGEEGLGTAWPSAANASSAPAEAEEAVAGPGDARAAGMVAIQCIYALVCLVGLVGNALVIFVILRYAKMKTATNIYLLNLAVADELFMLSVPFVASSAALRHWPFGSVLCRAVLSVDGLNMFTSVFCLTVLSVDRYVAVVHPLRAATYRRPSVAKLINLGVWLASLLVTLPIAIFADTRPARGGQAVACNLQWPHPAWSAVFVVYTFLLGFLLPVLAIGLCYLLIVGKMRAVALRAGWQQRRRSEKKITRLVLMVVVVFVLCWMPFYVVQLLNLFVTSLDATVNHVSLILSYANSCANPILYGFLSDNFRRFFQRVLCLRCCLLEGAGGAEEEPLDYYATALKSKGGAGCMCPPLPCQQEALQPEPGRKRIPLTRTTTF

| SMILES | EC50 [1] [nM] | solubility [2] [µg/mL] | logD [3] | Selectivity ratio (Homo sapiens) | inhibition [4] [%] | Ki [5] [nM] | Papp [6] [×10⁻⁶ cm/s] | pKa [7] | Activity [8] | Activity [9] | Activity [10] |
| --- | --- | --- | --- | --- | --- | --- | --- | --- | --- | --- | --- |
| CCOc1cc(CN2CCC(NC(=O)c3cncc(C)c3)CC2)cc(OCC)c1F | > 1000 | 443 (≈ 1070 µM) | 2.9 | 180 | 25 | 25 | 3.48 | 7.7 |  |  |  |
| CCOc1cc(CN2CCC[C@@H](NC(=O)c3cncc(C)c3)CC2)cc(OCC)c1F |  |  |  | 253 | 58 | 22 |  |  |  |  |  |
| CCOc1cc(CN2CCC(NC(=O)c3cncc(C)c3)CC2)cc(OCC)c1-c1ccc(F)cc1 | > 1000 | 94 (≈ 191 µM) | 4.01 | 59 | 5.9 | 4.4 | 0.46 | 7.69 |  |  |  |
| CCOc1cc(CN2CCC(NC(=O)c3cncc(C)c3)CC2)cc(OCC)c1-c1ccccc1 | > 1000 | 152 (≈ 321 µM) | 3.73 | 224 | -1.2 | 5.4 | 0.64 | 7.74 |  |  |  |
| CCOc1cc(CN2CCC(NC(=O)c3cncc(C)c3)CC2)ccc1-c1ccc(F)cc1 | > 1000 | 101 (≈ 226 µM) | 4.1 | 84 | 89 | 4.9 | 1.32 | 7.87 |  |  |  |
| CCOc1cc(CN2CCC[C@@H](NC(=O)c3cncc(C)c3)CC2)ccc1Cl |  |  |  | 175 | 98 | 18 |  |  |  |  |  |
| CCOc1cc(CN2CCC[C@H](NC(=O)c3cncc(C)c3)CC2)ccc1Cl |  |  |  |  |  | 637 |  |  |  |  |  |
| CCOc1cc(CN2CCC(NC(=O)c3ccc(NC)nc3)CC2)cc(OCC)c1-c1ccccc1 | > 1000 | 155 (≈ 317 µM) | 3.13 | 439 | 13 | 6.9 | 2.07 | 7.9 |  |  |  |
| CCOc1cc(CN2CCC(NC(=O)c3ccc(Cl)nc3)CC2)cc(OCC)c1-c1ccc(F)cc1 | > 1000 | 76 (≈ 148 µM) | 3.55 | 54 | 7.1 | 7.9 |  | 7.8 |  |  |  |
| CCOc1cc(CN2CCC(NC(=O)c3cncc(C)c3)CC2)ccc1C |  | > 433 | 3.03 | > 500 | 81 | 21 | 2.94 | 8.08 |  |  |  |
| CCOc1cc(CN2CCC[C@@H](NC(=O)c3cncc(C)c3)CC2)ccc1C |  |  |  | 256 | 97 | 22 |  |  |  |  |  |
| CCOc1cc(CN2CCC(NC(=O)c3cncc(C)c3)CC2)cc(OCC)c1-n1ccnc1 | > 1000 | 473 (≈ 1020 µM) | 2.61 | 213 | 33 | 11 | 3.17 | 7.34 |  |  |  |
| CCOc1cc(CN2CCC(NC(=O)c3cncc(C)c3)CC2)ccc1-c1ccc(C(F)(F)F)cc1 |  | < 1 | > 4 | 89 | 48 | 11 | 0.03 | 7.96 |  |  |  |
| CCOc1cc(CN2CCC(NC(=O)c3ccc(NC)nc3)CC2)cc(OCC)c1F | > 1000 | 330 (≈ 767 µM) | 2.66 | > 500 | 55 | 18 | 2.98 | 7.83 |  |  |  |
| CCOc1cc(CN2CCCC(NC(=O)c3cncc(C)c3)CC2)cc(OCC)c1-c1ccc(F)cc1 (racemic) | > 1000 | 81 (≈ 160 µM) | 3.31 | 86 | 54 | 9.3 | 1.56 | 8.34 |  |  |  |
| CCOc1cc(CN2CCC(NC(=O)c3cncc(C)c3)CC2)cc(OCC)c1Cl | > 1000 | 216 (≈ 500 µM) | 3.43 |  |  | 4.4 | 3.82 | 7.46 |  |  |  |
| CCOc1cc(CN2CCC(NC(=O)c3cncc(C)c3)CC2)cc(OCC)c1C |  | 106 (≈ 258 µM) | 3.61 |  |  | 4 | 2.36 | 7.92 |  |  |  |

Further lines, results first:

| EC50 [1] [nM] | solubility [2] [µg/mL] | logD [3] | Selectivity ratio (Homo sapiens) | inhibition [4] [%] | Ki [5] [nM] | Papp [6] [×10⁻⁶ cm/s] | pKa [7] | Activity [8] | Activity [9] | Activity [10] | SMILES |
| --- | --- | --- | --- | --- | --- | --- | --- | --- | --- | --- | --- |
| > 1000 | < 1 | > 4 | 743 | 12 | 2.4 |  |  |  |  |  | CCOc1cc(CN2CCC(NC(=O)c3cncc(C)c3)CC2)cc(OCC)c1-c1ccc(OC(F)(F)F)cc1 |
| > 1000 | > 520 | 3.39 | 141 | 35 | 6.3 | 2.41 | 7.84 |  |  |  | CCOc1cc(CN2CCC(NC(=O)c3ccc(NC(C)C)nc3)CC2)cc(OCC)c1F |
| > 1000 | 5 (≈ 9.01 µM) | 3.94 | 660 | -1.2 | 6.7 | 0.14 | 7.66 | inactive | inactive | inactive | CCOc1cc(CN2CCC(NC(=O)c3ccc(N)nc3)CC2)cc(OCc2ccccc2)c1-c1ccc(F)cc1 |
| > 1000 | 123 (≈ 250 µM) | 3.15 | 407 | 4.7 | 7.1 | 1.39 | 7.86 |  |  |  | CCOc1cc(CN2CCC(NC(=O)c3ccc(N)nc3)CC2)cc(OCC)c1-c1ccc(F)cc1 |
| > 1000 | 375 (≈ 1020 µM) | 2.24 | > 500 | 85 | 19 | 2.4 | 8.27 |  |  |  | CCOc1cc(CN2CCC(NC(=O)c3ccc(N)nc3)CC2)ccc1C |
|  | 172 (≈ 443 µM) | 3.05 | 335 |  | 15 | 1.93 | 7.63 |  |  |  | CCOc1cc(CN2CCC(NC(=O)c3cncc(C)c3)CC2)ccc1Cl |
| > 1000 |  |  |  |  | 436 |  |  | inactive | inactive | inactive | CCOc1cc(CN2CCCC(NC(=O)c3ccc(N)nc3)CC2)cc(F)c1F (racemic) |
|  | > 499 | 2.44 |  |  | > 1000 | 1.93 | 7.19 |  |  |  | CCOc1cc(CN2CC(NC(=O)c3cncc(C)c3)C2)cc(OCC)c1F |
| > 1000 | 153 (≈ 302 µM) | 3.83 | 211 | 11 | 2.5 | 1.23 | 7.86 |  |  |  | CCOc1cc(CN2CCC(NC(=O)c3ccc(NC)nc3)CC2)cc(OCC)c1-c1ccc(F)cc1 |
